Measured values as given in ChEMBL document CHEMBL3352753, “Novel strategy to boost oral anticoagulant activity of blood coagulation enzyme inhibitors based on biotransformation into hydrophilic conjugates” (Bioorg Med Chem, 2014).
Active and inactive are the calls of the source. The calls are words filed in the database; no cut-off is given here.

What was measured:
[1] = target: Coagulation factor X (Homo sapiens, UniProt P00742); experiment: Inhibition of purified factor 10a (unknown origin) using chromogenic substrate S-2222 by spectrophotometry
Method in brief: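 Chromogenic assay with S-2222 substrate in 0.05 M Tris-HCl pH 8.4 or 0.15 M NaCl. Reaction started by adding enzyme, and A405 read continuously at 37 °C. IC50 taken from a plot of logit residual activity against log inhibitor concentration. Mean of three separate determinations.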

[2] = tested on: Cynomolgus monkey; experiment: Ex vivo anticoagulant activity in cynomolgus monkey plasma at 1 mg/kg, iv as single bolus dose measured after 5 mins post dose; assay type: functional, organism-based; set-up: dose 1 mg/kg; details: Macaca fascicularis
Method in brief: (§1)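 Cynomolgus monkeys (n = 3) received a single intravenous bolus. Citrated blood was taken 5 min later and platelet-poor plasma prepared by centrifugation. PT expressed relative to normal cynomolgus monkey plasma, as mean + SD.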

[3] = tested on: Cynomolgus monkey; experiment: Ex vivo anticoagulant activity in cynomolgus monkey plasma at 1 to 10 mg/kg, po as single bolus dose measured after 5 mins post dose; assay type: functional, organism-based; details: Macaca fascicularis
[4] = Permeability of the compound at pH 6.5 after 2 hrs by PAMPA; assay type: ADME; details: read-out: permeability
Method in brief: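 PAMPA in a filter-plate sandwich. Sample was 50 µM final, in buffer with 10% DMSO, filtered before use. Donor was pH 6.5 and acceptor pH 7.4. Plates incubated 2 h at 25 °C in humid air. Donor and acceptor contents quantified by UV spectrum (270–400 nm) against reference standards. n = 2.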

[5] = Lipophilicity, logD of the compound; assay type: physicochemical; details: octanol/water
[6] = tested on: Plasma; experiment: Anticoagulant activity in cynomolgus monkey plasma assessed as concentration required to double prothrombin time by coagulometry; assay type: functional, Macaca fascicularis
Method in brief: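 Citrated cynomolgus monkey blood spun at 3000 rpm for 10 min to give platelet-poor plasma, stored at −40 °C. Prothrombin time measured by coagulometer at 37 °C with thromboplastin, compared against a distilled water control. CT2 (concentration doubling clotting time) estimated from each individual concentration–response curve. Mean of three separate determinations.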

[7] = target: Prothrombin (Homo sapiens, UniProt P00734); experiment: Inhibition of purified thrombin (unknown origin) using chromogenic substrate S-2238 by spectrophotometry
Method in brief: (§2)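 Chromogenic amidolysis started by adding enzyme, with A405 monitored continuously at 37 °C. Thrombin was 0.20 U/mL final with S-2238. Trypsin was 1.0 U/mL final with S-2222. Hydrolysis rate recorded as mOD/min.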

[8] = target: Trypsin (Homo sapiens, UniProt P07477+P07478+P35030); experiment: Inhibition of purified trypsin (unknown origin) using chromogenic substrate S-2222 by spectrophotometry; assay type: protein assay; method in brief: as §2
[9] = tested on: Cynomolgus monkey; experiment: Ex vivo anticoagulant activity in cynomolgus monkey plasma at 0.1 mg/kg, iv as single bolus dose measured after 5 mins post dose; assay type: functional, organism-based; set-up: dose 0.1 mg/kg; details: Macaca fascicularis; method in brief: as §1
[10] = tested on: Plasma; experiment: Drug level in cynomolgus monkey plasma treated with 4'-Bromo-2'-[(5-chloro-2-pyridyl)carbamoyl]-6'-hydroxyl-1-isopropylpiperidine-4-carboxanilide hydrochloride at 10 mg/kg, po as single bolus dose measured after 1 to 24 hrs post dose; assay type: ADME, organism-based, Macaca fascicularis; set-up: dose 10 mg/kg, route oral; details: in vivo
Method in brief: (§3)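 Male cynomolgus monkeys (4.0–4.5 kg, n = 3), fasted, given 10 mg/kg orally as a suspension in 0.5% methylcellulose. Blood sampled at 1, 2, 4, 6, 8, 12 and 24 h and spun to plasma. Samples underwent solid-phase extraction, were dried, reconstituted in mobile phase and measured by LC–MS/MS for parent and glucuronide, with an internal standard. Dose and concentrations expressed as free form. LOQ 10 ng/mL.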

[11] = tested on: Cynomolgus monkey; experiment: Ex vivo anticoagulant activity in cynomolgus monkey plasma at 1 mg/kg, po as single bolus dose measured after 5 mins post dose; assay type: functional, organism-based; set-up: dose 1 mg/kg; details: Macaca fascicularis
[12] = tested on: Plasma; experiment: Drug metabolism in cynomolgus monkey plasma assessed as formation of glucuronide metabolite at 10 mg/kg, po as single bolus dose measured after 1 to 24 hrs post dose; assay type: ADME, organism-based, Macaca fascicularis; set-up: dose 10 mg/kg, route oral; details: in vivo; method in brief: as §3

Coagulation factor X, sequence (P00742 41-179 limits assumed): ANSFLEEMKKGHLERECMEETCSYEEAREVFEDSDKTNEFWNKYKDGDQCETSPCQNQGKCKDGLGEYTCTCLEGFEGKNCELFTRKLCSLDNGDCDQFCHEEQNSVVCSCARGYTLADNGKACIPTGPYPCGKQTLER
Coagulation factor X, sequence (P00742 235-488 limits assumed): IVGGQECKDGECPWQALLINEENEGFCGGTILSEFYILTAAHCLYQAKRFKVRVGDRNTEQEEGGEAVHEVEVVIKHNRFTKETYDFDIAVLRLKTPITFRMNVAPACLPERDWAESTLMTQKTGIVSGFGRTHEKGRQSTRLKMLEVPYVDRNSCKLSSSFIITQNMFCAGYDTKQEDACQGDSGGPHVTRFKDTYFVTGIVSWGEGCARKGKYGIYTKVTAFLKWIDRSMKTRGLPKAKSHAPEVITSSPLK

Compound CC(C)N1CCC(C(=O)Nc2c(O[C@@H]3O[C@H](C(=O)O)[C@@H](O)[C@H](O)[C@H]3O)cc(Cl)cc2C(=O)Nc2ccc(Cl)cn2)CC1 has an IC50 [1] of 15 nM.

For CC(C)N1CCC(C(=O)Nc2ccc(Cl)cc2C(=O)Nc2ccc(Cl)cn2)CC1, the Activity [2] was “Active”, the Activity [3] was “Active” and the Papp at 2 h [4] was > 30 ×10⁻⁶ cm/s. The logD [5] was 1.8, the IC50 [1] was 5.8 nM and the 2PT [6] was 0.22 µM.

Work on CC(C)N1CCC(C(=O)Nc2c(O)cc(Cl)cc2C(=O)Nc2ccc(Cl)cn2)CC1 yielded an IC50 [1] of 8.2 nM.

For CC(C)N1CCC(C(=O)Nc2c(O[C@@H]3O[C@H](C(=O)O)[C@@H](O)[C@H](O)[C@H]3O)cc(Br)cc2C(=O)Nc2ccc(Cl)cn2)CC1, the IC50 [7] was > 100 µM, the IC50 [8] was > 100 µM and the logD [5] was -1.1. The IC50 [1] was 4.9 nM, the Activity [9] was “Active” and the 2PT [6] was 0.28 µM. For the same compound, the Drug metabolism [10] was “metabolite_detected”.

With CC(C)N1CCC(C(=O)Nc2c(O)cc(Br)cc2C(=O)Nc2ccc(Cl)cn2)CC1 the IC50 [7] was > 100 µM, the IC50 [8] was > 100 µM and the Papp at 2 h [4] was > 30 ×10⁻⁶ cm/s. The Activity [11] was “Active”, the IC50 [1] was 4 nM and the 2PT [6] was 0.31 µM. The Drug metabolism [12] was “metabolite_detected”.
